# Laboratory results: ChEMBL document CHEMBL1154067, “Antiviral and cytotoxic activities of aminoarylazo compounds and aryltriazene derivatives” (Bioorg Med Chem, 2009)
# Activity calls are given as the source filed them.
# Columns and labels:
# [1] = tested on: Bovine viral diarrhea virus 1; test: Antiviral activity against Bovine viral diarrhea virus infected in MDBK cells assessed as inhibition of virus-induced cytopathicity after 3 to 4 days by MTT assay; assay type: functional, organism-based; conditions: Bovine viral diarrhea virus isolates and strains
# [2] = Cytotoxicity against MDBK cells after 48 to 96 hrs by MTT assay; assay type: cell-based, Bos taurus; conditions: cattle, mdbk
# Method in brief: (§1)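 Mock-infected cells in maintenance medium, MDBK at 6 × 10^5 and BHK at 1 × 10^6 cells/mL initial density, with or without serial compound dilutions. Run in parallel with antiviral assays. Viability by MTT after 48–96 h at 37 °C, 5% CO2. CC50 = concentration reducing viability 50%.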
# [3] = tested on: Vero; test: Cytotoxicity against african green monkey Vero 76 cells by crystal violet staining; assay type: cell-based; conditions: chlorocebus sabaeus, vero
# Method in brief: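 Mock-infected Vero 76 seeded at 4 × 10^5 cells/mL, run in parallel with plaque assays, with or without serial compound dilutions. Cell number of monolayers determined by crystal violet staining. CC50 = concentration reducing viable cell number 50%.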
# [4] = tested on: Respiratory syncytial virus; test: Antiviral activity against Respiratory syncytial virus A2 infected in Vero-76 cells after 5 days by plaque reduction assay; assay type: functional, organism-based; conditions: human respiratory syncytial virus, A2, Vero 76, 120 h
# [5] = tested on: Human alphaherpesvirus 1; test: Antiviral activity against HSV1 infected in Vero-76 cells after 3 days by plaque reduction assay; assay type: functional, organism-based; conditions: Human alphaherpesvirus 1, Vero 76, 72 h
# [6] = tested on: Vaccinia virus; test: Antiviral activity against Vaccinia virus after 3 days by plaque reduction assay; assay type: functional, organism-based; conditions: Orthopoxvirus vaccinia
# [7] = Cytotoxicity against hamster BHK21 cells assessed as reduction in cell viability after 48 to 96 hrs by MTT assay; assay type: cell-based, Mesocricetus auratus, BHK-21; conditions: bhk-21; method in brief: as §1
# [8] = tested on: Mammalian orthoreovirus 1; test: Antiviral activity against Reovirus-1 infected in BHK-21 cells assessed as inhibition of virus-induced cytopathicity after 3 to 4 days by MTT assay; assay type: functional, organism-based; conditions: Mammalian orthoreovirus 1, BHK-21
# Method in brief: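 BHK-21 cells seeded at 5 × 10^4 cells/well, grown overnight to confluent monolayers at 37 °C in 5% CO2, then infected at m.o.i. 0.01 in serum-free medium. One hour later, MEM Earle's with 1% final inactivated FCS added, with or without serial compound dilutions. Viability read by MTT after 3–4 days at 37 °C. EC50 is the concentration giving 50% protection from cytopathogenicity.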
# [9] = tested on: MT4; test: Cytotoxicity against human MT4 cells after 96 hrs by MTT assay; assay type: cell-based; conditions: mt4, 96 h
# Method in brief: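 Exponentially growing mock-infected MT-4 seeded at 1 × 10^5 cells/mL in RPMI-1640 with 10% FCS, penicillin and streptomycin. Incubated with or without serial compound dilutions at 37 °C, 5% CO2. Viability by MTT after 96 h. CC50 = concentration reducing viability 50%.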
# [10] = tested on: Human immunodeficiency virus 1; test: Antiviral activity against HIV1 infected in human MT4 cells assessed as inhibition of virus-induced cytopathicity after 4 days by MTT assay; assay type: functional, organism-based
# [11] = tested on: Yellow fever virus; test: Antiviral activity against Yellow fever virus infected in BHK-21 cells assessed as inhibition of virus-induced cytopathicity after 3 to 4 days by MTT assay; assay type: functional, organism-based
# [12] = tested on: Vesicular stomatitis virus; test: Antiviral activity against Vesicular stomatitis virus after 2 days by plaque reduction assay; assay type: functional, organism-based
# [13] = tested on: Coxsackievirus B2; test: Antiviral activity against Coxsackie virus type B2 virus infected in african green monkey Vero-76 cells after 3 days by plaque reduction assay; assay type: functional, organism-based; conditions: Enterovirus B, Vero 76, 72 h
# Method in brief: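 Vero 76 cells seeded at 2 × 10^5 cells/well, grown overnight to confluence at 37 °C in 5% CO2, then infected at 50–100 PFU/well. Unadsorbed virus removed. Overlay of DMEM with 1% inactivated FCS and 0.75% methylcellulose, with or without serial compound dilutions. After 3 days at 37 °C, fixed and stained with crystal violet in PBS/50% ethanol; plaques counted. EC50 is the concentration reducing plaque number by 50%.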
# [14] = tested on: Poliovirus 1; test: Antiviral activity against Human poliovirus 1 strain Sabin after 2 days by plaque reduction assay; assay type: functional; conditions: for EC50: Enterovirus C, 48 h
SMILES,EC50 [1],CC50 [2],CC50 [3],EC50 [4],EC50 [5],Activity [6],CC50 [7],EC50 [8],CC50 [9],inhibition [10],EC50 [11],Activity [12],EC50 [13],Activity [14],EC50 [14]
CN(C)CCCNc1ccc(/N=N/c2cccc([N+](=O)[O-])c2)cc1,16 µM,33 µM,25 µM,> 25 µM,6 µM,inactive,20 µM,> 20 µM,14 µM,inactive,7 µM,inactive,11 µM,inactive,–
Cc1ccc(/N=N/N(C)c2ccccc2)cc1,> 100 µM,> 100 µM,58 µM,> 58 µM,> 58 µM,inactive,> 100 µM,> 100 µM,45 µM,inactive,> 100 µM,inactive,> 58 µM,–,> 58 µM
Fc1ccc(F)c(/N=N/Nc2ccccc2)c1,> 100 µM,> 100 µM,80 µM,10 µM,55 µM,inactive,> 100 µM,> 100 µM,100 µM,inactive,> 100 µM,inactive,12 µM,–,> 80 µM
FC(F)(F)c1cccc(/N=N/c2ccc(NC[C@@H]3CCCN4CCCC[C@H]34)c3c2CCCC3)c1,7 µM,30 µM,50 µM,> 50 µM,> 50 µM,inactive,14 µM,> 14 µM,15 µM,inactive,> 14 µM,inactive,> 50 µM,inactive,–
CN(C)CCCN(/N=N/c1ccccc1)c1ccccc1,≥ 95 µM,95 µM,35 µM,> 35 µM,12 µM,inactive,50 µM,> 50 µM,33 µM,inactive,> 50 µM,inactive,6 µM,–,> 35 µM
c1ccc(CN/N=N/c2ccccc2)cc1,> 100 µM,> 100 µM,100 µM,> 100 µM,> 100 µM,inactive,> 100 µM,> 100 µM,42 µM,inactive,> 100 µM,inactive,> 100 µM,–,> 100 µM
CN(C)CCCN(/N=N/c1cc(F)ccc1F)c1ccccc1,> 25 µM,25 µM,7 µM,> 7 µM,> 7 µM,inactive,25 µM,> 25 µM,13 µM,inactive,> 25 µM,inactive,> 7 µM,–,> 7 µM
Fc1ccc(/N=N/c2ccc(NC[C@@H]3CCCN4CCCC[C@H]34)c3c2CCCC3)c(F)c1,> 11 µM,11 µM,15 µM,> 15 µM,> 15 µM,inactive,9 µM,> 9 µM,51 µM,inactive,> 9 µM,inactive,> 15 µM,inactive,–
CN(C)CCCNc1ccc(/N=N/c2cc(F)ccc2F)cc1,9 µM,59 µM,30 µM,> 30 µM,12 µM,inactive,33 µM,> 33 µM,16 µM,inactive,12 µM,inactive,> 30 µM,inactive,–
CN(C)CCCN(/N=N/c1ccc([N+](=O)[O-])cc1)c1ccccc1,≥ 39 µM,39 µM,40 µM,> 40 µM,> 40 µM,inactive,36 µM,> 36 µM,20 µM,inactive,≥ 36 µM,inactive,> 40 µM,–,> 40 µM
Cc1ccc(/N=N/c2ccc(NCCCN(C)C)cc2)cc1,> 100 µM,> 100 µM,50 µM,> 50 µM,> 50 µM,inactive,> 100 µM,> 100 µM,17 µM,inactive,> 100 µM,inactive,> 50 µM,inactive,–
CN(C)CCCNc1ccc(/N=N/c2c(F)cccc2F)cc1,≥ 20 µM,20 µM,65 µM,> 65 µM,> 65 µM,inactive,43 µM,12 µM,35 µM,inactive,10 µM,inactive,> 65 µM,inactive,–
CN(/N=N/c1cccc([N+](=O)[O-])c1)c1ccccc1,> 82 µM,82 µM,> 100 µM,15 µM,> 100 µM,inactive,> 100 µM,33 µM,> 100 µM,inactive,> 100 µM,inactive,> 100 µM,–,29 µM
CN(C)CCCN(/N=N/c1c(F)cccc1F)c1ccccc1,> 45 µM,45 µM,25 µM,≥ 25 µM,12 µM,inactive,52 µM,> 52 µM,23 µM,inactive,20 µM,inactive,9 µM,–,> 25 µM
O=[N+]([O-])c1cccc(/N=N/Nc2ccccc2)c1,19 µM,94 µM,33 µM,> 33 µM,> 33 µM,inactive,38 µM,> 38 µM,40 µM,inactive,> 38 µM,inactive,> 33 µM,–,> 33 µM
FC(F)(F)c1cccc(N/N=N/c2ccccc2)c1,> 100 µM,> 100 µM,15 µM,3 µM,> 15 µM,inactive,> 100 µM,> 100 µM,> 100 µM,inactive,≥ 100 µM,inactive,8 µM,–,> 15 µM
CN(C)CCCNc1ccc(/N=N/c2ccccc2)cc1,1.6 µM,58 µM,30 µM,25 µM,> 30 µM,inactive,31 µM,> 31 µM,17 µM,inactive,≥ 31 µM,inactive,> 30 µM,inactive,–
